Our source for the IC50, Activity and viability values is ChEMBL document CHEMBL3872267, “Design and synthesis of phosphoryl-substituted diphenylpyrimidines (Pho-DPPYs) as potent Bruton's tyrosine kinase (BTK) inhibitors: Targeted treatment of B lymphoblastic leukemia cell lines” (Bioorg Med Chem, 2017).

For experiment [1], the target named is Tyrosine-protein kinase BTK (Homo sapiens, UniProt Q06187). In words: Inhibition of human recombinant full-length N-terminal His-tagged BTK expressed in baculovirus infected Sf9 insect cells measured after 60 mins by ADP-Glo kinase assay. Background: ADP-Glo first removes unused ATP, then detects ADP through luciferase.
Tyrosine-protein kinase BTK, sequence (Q06187 whole entry): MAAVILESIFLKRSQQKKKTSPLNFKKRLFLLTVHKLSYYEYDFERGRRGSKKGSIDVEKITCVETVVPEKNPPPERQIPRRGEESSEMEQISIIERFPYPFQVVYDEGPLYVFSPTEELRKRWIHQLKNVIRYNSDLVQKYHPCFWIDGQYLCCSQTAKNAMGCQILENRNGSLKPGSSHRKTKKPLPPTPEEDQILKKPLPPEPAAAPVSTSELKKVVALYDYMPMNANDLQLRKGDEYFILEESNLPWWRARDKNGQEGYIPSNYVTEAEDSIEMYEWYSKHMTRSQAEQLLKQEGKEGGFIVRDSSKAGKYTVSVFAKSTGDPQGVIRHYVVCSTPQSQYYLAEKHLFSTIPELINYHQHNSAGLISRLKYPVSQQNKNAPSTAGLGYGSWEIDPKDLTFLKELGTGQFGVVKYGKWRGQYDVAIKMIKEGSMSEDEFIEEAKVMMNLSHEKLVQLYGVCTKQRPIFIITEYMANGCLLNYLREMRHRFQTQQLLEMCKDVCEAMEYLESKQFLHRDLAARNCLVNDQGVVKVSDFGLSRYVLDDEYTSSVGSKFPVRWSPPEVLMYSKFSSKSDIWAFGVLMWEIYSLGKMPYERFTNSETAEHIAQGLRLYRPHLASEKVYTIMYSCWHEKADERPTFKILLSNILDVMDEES
A short description of experiment [2]: Antiproliferative activity against human Ramos cells measured after 48 hrs by CCK-8 assay. Format: functional, cell-based. In outline:
(§1)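 Cells seeded at 2000–3000 cells/well and kept one day at 37 °C, 5% CO₂ in RPMI1640 with 10% FBS. Viability was read by CCK-8 absorbance at 450 nm, and seeding was adjusted to give 0.5–1.2 absorbance. IC50 was derived by curve fitting.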
Background: Tetrazolium assays rely on reduction of a dye to a coloured formazan, in cell work by metabolically active cells.

Experiment [3] can be described thus: Antiproliferative activity against human Raji cells measured after 48 hrs by CCK-8 assay. The format is functional, cell-based. In outline: as §1
Experiment [4] is described as follows: Cell cycle arrest in human Ramos cells assessed as accumulation at G0/G1 phase at 10 uM measured after 48 hrs by propidium iodide based flow cytometry (reference value: 39.95 %). Format: functional. In outline:
(§2)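 Ramos cells at about 2 × 10⁵ cells/well were treated for 48 h, then fixed overnight in 70% ethanol at 4 °C. After a PBS wash they were stained with propidium iodide for 10 min under subdued light. Cell-cycle phase distribution was determined by flow cytometry.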

Experiment [5] can be described thus: Cell cycle arrest in human Ramos cells assessed as accumulation at S phase at 10 uM measured after 48 hrs by propidium iodide based flow cytometry (reference value: 55.07 %). The format is functional. In outline:
as §2
For orientation: Flow cytometry measures light scatter and fluorescence of single cells or particles in a stream.

The nature of experiment [6]: Cell cycle arrest in human Ramos cells assessed as accumulation at G2/M phase at 10 uM measured after 48 hrs by propidium iodide based flow cytometry (reference value: 4.98 %). Format: functional. In outline: as §2
Experiment [7] relates to Ramos. In words: Induction of apoptosis in human Ramos cells assessed as viable cells at 10 uM measured after 48 hrs by Annexin V-FITC/propidium iodide based flow cytometry relative to control. Format: functional. In outline: (§3)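 Ramos cells at 1–5 × 10⁵ cells/well were treated for 48 h in medium with 5% FBS, with a DMSO solvent control. They were […], stained with Annexin V-FITC/propidium iodide, and analysed by flow cytometry.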

Experiment [8] relates to Ramos. In words: Induction of apoptosis in human Ramos cells assessed as late apoptotic cells at 10 uM measured after 48 hrs by Annexin V-FITC/propidium iodide based flow cytometry relative to control. Format: functional. In outline:
as §3

Experiment [9] concerns Ramos. In words: Induction of apoptosis in human Ramos cells assessed as early apoptotic cells at 10 uM measured after 48 hrs by Annexin V-FITC/propidium iodide based flow cytometry relative to control. The format is functional. In outline:
as §3

Experiment [10] concerns Ramos. The experiment can be described thus: Induction of apoptosis in human Ramos cells assessed as necrotic cells at 10 uM measured after 48 hrs by Annexin V-FITC/propidium iodide based flow cytometry (reference value: 0.2 %). Format: functional. In outline:
as §3

Experiment [11] has as its system Ramos. The experiment can be described thus: Induction of apoptosis in human Ramos cells assessed as viable cells at 1 uM measured after 48 hrs by Annexin V-FITC/propidium iodide based flow cytometry relative to control. Conditions: read-out: Activity. The format is functional. In outline:
as §3

Experiment [12] has as its system Ramos. In words: Induction of apoptosis in human Ramos cells assessed as late apoptotic cells at 1 uM measured after 48 hrs by Annexin V-FITC/propidium iodide based flow cytometry relative to control. The format is functional. In outline: as §3
Experiment [13] in a line: Cell cycle arrest in human Ramos cells assessed as accumulation at G0/G1 phase at 1 uM measured after 48 hrs by propidium iodide based flow cytometry (reference value: 39.95 %). The format is functional. In outline:
as §2

A short description of experiment [14]: Cell cycle arrest in human Ramos cells assessed as accumulation at S phase at 1 uM measured after 48 hrs by propidium iodide based flow cytometry (reference value: 55.07 %). Format: functional. In outline: as §2
Experiment [15] in a line: Cell cycle arrest in human Ramos cells assessed as accumulation at G2/M phase at 1 uM measured after 48 hrs by propidium iodide based flow cytometry (reference value: 4.98 %). Format: functional. In outline: as §2
A short description of experiment [16]: Cell cycle arrest in human Ramos cells assessed as accumulation at G0/G1 phase at 5 uM measured after 48 hrs by propidium iodide based flow cytometry (reference value: 39.95 %). The format is functional. In outline:
as §2

The nature of experiment [17]: Cell cycle arrest in human Ramos cells assessed as accumulation at S phase at 5 uM measured after 48 hrs by propidium iodide based flow cytometry (reference value: 55.07 %). Format: functional. In outline: as §2
Experiment [18] in a line: Cell cycle arrest in human Ramos cells assessed as accumulation at G2/M phase at 5 uM measured after 48 hrs by propidium iodide based flow cytometry (reference value: 4.98 %). Format: functional. In outline: as §2
Experiment [19] concerns Ramos. The experiment can be described thus: Induction of apoptosis in human Ramos cells assessed as early apoptotic cells at 1 uM measured after 48 hrs by Annexin V-FITC/propidium iodide based flow cytometry relative to control. Format: functional. In outline: as §3
Experiment [20] has as its system Ramos. In words: Induction of apoptosis in human Ramos cells assessed as necrotic cells at 1 uM measured after 48 hrs by Annexin V-FITC/propidium iodide based flow cytometry (reference value: 0.2 %). The format is functional. In outline: as §3
Experiment [21] deals with Ramos. In words: Induction of apoptosis in human Ramos cells assessed as viable cells at 5 uM measured after 48 hrs by Annexin V-FITC/propidium iodide based flow cytometry relative to control. The format is functional. Conditions: read-out: Activity. In outline: as §3
The test system of experiment [22] is Ramos. The experiment can be described thus: Induction of apoptosis in human Ramos cells assessed as late apoptotic cells at 5 uM measured after 48 hrs by Annexin V-FITC/propidium iodide based flow cytometry relative to control. Format: functional. In outline:
as §3

Experiment [23] relates to Ramos. The experiment can be described thus: Induction of apoptosis in human Ramos cells assessed as early apoptotic cells at 5 uM measured after 48 hrs by Annexin V-FITC/propidium iodide based flow cytometry relative to control. Format: functional. In outline: as §3
For experiment [24], the system named is Ramos. The experiment can be described thus: Induction of apoptosis in human Ramos cells assessed as necrotic cells at 5 uM measured after 48 hrs by Annexin V-FITC/propidium iodide based flow cytometry (reference value: 0.2 %). The format is functional. In outline: as §3

As usually defined, the IC50 is the concentration that inhibits the measured activity by half.

As for `C=CC(=O)Nc1cccc(Nc2nc(Nc3ccc(OCCCP(=O)(OCC)OCC)cc3)ncc2F)c1`, the IC50 in experiment [1] is 0.0216 µM; in [2], 11.5 µM; in experiment [3], 16.4 µM.

As to `C=CC(=O)Nc1cccc(Nc2nc(Nc3ccc(CP(=O)(OCC)OCC)cc3)ncc2F)c1`, the figures for the IC50 in experiment [1], in [2] and in experiment [3] were 0.0321 µM, 9.36 µM and 34.9 µM, respectively.

With `C=CC(=O)Nc1cccc(Nc2nc(Nc3ccc(CP(=O)(OCC)N4CCOCC4)cc3)ncc2Cl)c1` (stereo not drawn), the IC50 in experiment [1] was found to be 0.112 µM; in experiment [2], 27.4 µM; in experiment [3] it was 7.71 µM.

For `C=CC(=O)Nc1cccc(Nc2nc(Nc3ccc(CP(=O)(OCC)OCC)cc3)ncc2Cl)c1`, the figures for the IC50 in experiment [1], in experiment [2] and in [3] were 0.00123 µM, 11.7 µM and 13.5 µM, respectively.

As to `C=CC(=O)Nc1cccc(Nc2nc(Nc3ccc(OCCOC)cc3)ncc2F)c1` [SPEBRUTINIB], the Activity came out at 31% in experiment [4]; 47.9% in [5]; 20.9% in experiment [6]; 20.4% in the experiment on Ramos [8]; 21.1% with Ramos [9]; 4.3% in the experiment on Ramos [10]. In addition, in the experiment with Ramos [7] (Homo sapiens, Ramos, 48 h, read-out: Activity), the viability at 10 µM came out at 54.2%.

Regarding `C=CC(=O)Nc1cccc(Nc2nc(Nc3ccc(OCCCP(=O)(OCC)OCC)cc3)ncc2Cl)c1`, the figures for the IC50 in [1], in experiment [2] and in experiment [3] were 0.0106 µM, 5.4 µM and 6.07 µM, respectively.

As for `C=CC(=O)N1CCC[C@@H](n2nc(-c3ccc(Oc4ccccc4)cc3)c3c(N)ncnc32)C1` [IBRUTINIB], the Activity in experiment [4] was found to be 43.2%; in [5], 50.2%; in experiment [6] it was 6.57%; with Ramos [7], 52%; in the experiment on Ramos [9], 37%; with Ramos [10], 0.1%.

`C=CC(=O)Nc1cccc(Nc2nc(Nc3ccc(OCCCP(=O)(OCC)N4CCOCC4)cc3)ncc2Cl)c1` (stereo not drawn): the values for the IC50 in experiment [1], in experiment [2] and in experiment [3] were 0.00082 µM, 3.17 µM and 6.69 µM, respectively. For the same molecule, the viability at 1 µM in the experiment with Ramos [11] is 50.9%. The Activity amounted to 5.9% in the experiment on Ramos [12]; 36.9% in experiment [13]; 55.4% in experiment [14]; 7.68% in [15]; 36.4% in [16]; 38% in experiment [4]. For the same molecule, the Activity in experiment [17] is 54.3%; in experiment [5], 50.8%; in experiment [18], 9.29%; in experiment [6], 11.2%; in the experiment on Ramos [19], 27.7%; in the experiment on Ramos [20] it was 15.6%. Also, the Activity in the experiment with Ramos [22] amounted to 7.5%; in the experiment on Ramos [23], 37.6%; in the experiment on Ramos [24] it was 14.7%. Also, in the experiment on Ramos [21], the viability at 5 µM came to 40.2%.
